# Experimental data published in ChEMBL document CHEMBL1156036, “A class of novel N-(3S-1,2,3,4-tetrahydroisoquinoline-3-carbonyl)-L-amino acid derivatives: their synthesis, anti-thrombotic activity evaluation, and 3D QSAR analysis” (Eur J Med Chem, 2009).
# Square brackets hold non-standard residues; d marks the D form. Peptide text beside a SMILES is read from it. Tic = O=C(O)[C@@H]1Cc2ccccc2CN1
# Tests used:
# Format in all cases: functional
# Rattus norvegicus [1] = experiment: Antithrombotic activity in Wistar rat assessed as reduction of wet thrombus weight at 15 umol/kg, iv after 15 mins
# Method in brief: (§1)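 Male Wistar rats, 250-300 g, given agent dissolved in NS (kept on ice) intravenously; Aspirin 15 μmol/kg as reference, NS as vehicle. Pentobarbital sodium 80.0 mg/kg i.p. Arteriovenous shunt from right carotid artery to left jugular vein via polyethylene tube containing a thread; blood flowed 15 min; wet thrombus weighed, n = 12, mean ± SD.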
# [2] = Antiplatelet aggregatory activity in pig […] assessed as inhibition of ADP-induced platelet aggregation; conditions: Sus scrofa
# Method in brief: (§2)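 Pig blood spun 1000g 10 min for platelet-rich plasma, then 1500g 10 min for platelet-poor plasma; platelets adjusted to 2×10^8/ml with autologous PPP. Test agent in NS (final 100 to 0.001 μM) added to 0.5 ml plasma, then inducer in NS: PAF 0.1 μM, ADP 10 μM, AA 350 μM or thrombin 0.1 U/ml (final). Optical aggregometry, 37 °C, 5 min, six tubes.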
# [3] = Antiplatelet aggregatory activity in pig […] assessed as inhibition of arachidonic acid-induced platelet aggregation; conditions: Sus scrofa; method in brief: as §2
# [4] = Antiplatelet aggregatory activity in pig […] assessed as inhibition of platelet-activating factor-induced platelet aggregation; conditions: Sus scrofa; method in brief: as §2
# [5] = Antiplatelet aggregatory activity in pig […] assessed as inhibition of thrombin-induced platelet aggregation; conditions: Sus scrofa; method in brief: as §2
# Rattus norvegicus [6] = experiment: Antithrombotic activity in Wistar rat assessed as reduction of wet thrombus weight at 15 umol/kg, po after 15 mins
# Rattus norvegicus [7] = experiment: Antithrombotic activity in Wistar rat assessed as reduction of wet thrombus weight at 5 umol/kg, iv after 15 mins; method in brief: as §1
# Rattus norvegicus [8] = species on record: Rattus norvegicus; experiment: Ratio of compound antithrombotic potency to aspirin antithrombotic potency in Wistar rat assessed as reduction of wet thrombus weight
# Rattus norvegicus [9] = experiment: Antithrombotic activity in Wistar rat assessed as reduction of wet thrombus weight at 5 umol/kg, po after 15 mins
# Method in brief: (§3)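 Oral dosing of male Wistar rats at 5, 1 or 0.2 μmol/kg in NS, or NS (0.6 ml) alone. Pentobarbital sodium 80.0 mg/kg ip; 30 min later vessels exposed. Weighed 6-cm thread in heparin-filled (50 IU/ml in NS) polyethylene tube linking carotid artery to jugular vein; 15 min flow; wet thrombus weight recorded, n = 12.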
# Rattus norvegicus [10] = experiment: Antithrombotic activity in Wistar rat assessed as reduction of wet thrombus weight at 1 umol/kg, po after 15 mins; method in brief: as §3
# Rattus norvegicus [11] = experiment: Antithrombotic activity in Wistar rat assessed as reduction of wet thrombus weight at 0.2 umol/kg, po after 15 mins; method in brief: as §3
IC50 [2] [nM],IC50 [3] [nM],IC50 [4] [nM],IC50 [5] [nM],SMILES,Activity (Rattus norvegicus [1]) [mg],Activity (Rattus norvegicus [6]) [mg],Activity (Rattus norvegicus [7]) [mg],Ratio (Rattus norvegicus [8]),Activity (Rattus norvegicus [9]) [mg],Activity (Rattus norvegicus [10]) [mg],Activity (Rattus norvegicus [11]) [mg]
–,–,–,–,CC(=O)Oc1ccccc1C(=O)O [ASPIRIN],27.6,–,–,–,–,–,–
552,452,960,881,O=C(O)[C@@H]1Cc2ccccc2CN1,21.52,23.88,–,–,–,–,–
231,460,780,386,O=C(O)[C@H](CS)NC(=O)[C@@H]1Cc2ccccc2CN1 (H-[Tic]-Cys-OH),–,–,20.91,>30,–,–,–
481,390,1150,970,O=C(O)[C@H](Cc1ccc(O)cc1)NC(=O)[C@@H]1Cc2ccccc2CN1 (H-[Tic]-Tyr-OH),–,–,19.31,>30,–,–,–
194,277,1040,733,NCCCC[C@H](NC(=O)[C@@H]1Cc2ccccc2CN1)C(=O)O (H-[Tic]-Lys-OH),–,–,21.28,>30,–,–,–
124,361,1340,496,N=C(N)NCCC[C@H](NC(=O)[C@@H]1Cc2ccccc2CN1)C(=O)O (H-[Tic]-Arg-OH),–,–,18.73,>30,19.01,24.38,29.11
164,418,588,763,C[C@@H](O)[C@H](NC(=O)[C@@H]1Cc2ccccc2CN1)C(=O)O (H-[Tic]-Thr-OH),–,–,21.25,>30,–,–,–
388,416,942,841,O=C(O)[C@H](CO)NC(=O)[C@@H]1Cc2ccccc2CN1 (H-[Tic]-Ser-OH),–,–,23.58,>30,–,–,–
